Reference: ChEMBL document CHEMBL1123309, “Esters and lactones of phenolic amino carboxylic acids: prodrugs for iron chelation” (J Med Chem, 1986)
Values joined by “and” are separate entries in the source; they are usually repeats but may differ in a detail not shown here. Equal values may be shown once.

Experiments:
Rattus norvegicus [1] = assay: Percent change in iron levels was determined in feces using iron overload rat model where the route of administration is Intraperitoneal; type: functional
[2] = Compound was evaluated for lethal dose after intraperitoneal administration using iron overload rat model; type: toxicity, organism-based; conditions: in vivo, ip
Rattus norvegicus [3] = assay: Percent change in iron levels was determined in urine using iron overload rat model where the route of administration is Peroral; type: functional
Rattus norvegicus [4] = assay: Percent change in iron levels was determined in urine using iron overload rat model where the route of administration is Intraperitoneal; type: functional
Mus musculus [5] = assay: BDF1 male mice were administered with 300 mg/kg intraperitoneally and number of survivors was determined out of 10 tested; type: functional; conditions: route intraperitoneal
Method in brief: (§1)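 Male BDF1 mice were iron-loaded by transfusion of canine red cells. The cells were heparinised, washed twice in isotonic saline and heated at 50 °C for 30 min. Dosing started two days after the last transfusion, once daily for 7 consecutive days. Compounds were given in distilled water or as a fine aqueous suspension with Polysorbate 80 (2% final). Toxic signs were recorded daily and survivors counted per group.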

Mus musculus [6] = assay: BDF1 male mice were administered with 100 mg/kg po and percent change in iron levels was determined in Feces; type: functional
Method in brief: (§2)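 Male BDF1 mice made iron-overloaded by transfusion of washed, heat-treated (50 °C, 30 min) canine red cells. Dosing began 2 days after the last transfusion, once daily for 7 days, in distilled water or 2% Polysorbate 80 suspension. Daily group urine was collected. Pooled feces were digested in 1 N HCl (90 °C, 30 min). Liver and spleen were homogenized in saline. Iron was measured by atomic absorption and expressed as % change vs transfused controls.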

Mus musculus [7] = assay: BDF1 male mice were administered with 150 mg/kg po and percent change in iron levels was determined in Urine; type: functional; method in brief: as §2
Mus musculus [8] = assay: BDF1 male mice were administered with 150 mg/kg po and percent change in iron levels was determined in Liver; type: functional; method in brief: as §2
Mus musculus [9] = assay: BDF1 male mice were administered with 100 mg/kg po and percent change in iron levels was determined in Spleen; type: functional; method in brief: as §2
Mus musculus [10] = assay: BDF1 male mice were administered with 100 mg/kg ip and percent change in iron levels was determined in Liver; type: functional; conditions: route intraperitoneal; method in brief: as §2
Mus musculus [11] = assay: BDF1 male mice were administered with 150 mg/kg po and percent change in iron levels was determined in Feces; type: functional; method in brief: as §2
Mus musculus [12] = assay: BDF1 male mice were administered with 100 mg/kg ip and percent change in iron levels was determined in Urine; type: functional; conditions: route intraperitoneal; method in brief: as §2
Mus musculus [13] = assay: BDF1 male mice were administered with the compound and number of survivors was determined at a dose 150 mg/kg peroral out of 10 tested; type: functional; conditions: route oral; method in brief: as §1
Mus musculus [14] = assay: BDF1 male mice were administered with 150 mg/kg po and percent change in iron levels was determined in Spleen; type: functional; method in brief: as §2
Mus musculus [15] = assay: BDF1 male mice were administered with the compound and number of survivors was determined at a dose 100 mg/kg peroral out of 10 tested; type: functional; conditions: route oral; method in brief: as §1
Mus musculus [16] = assay: BDF1 male mice were administered with 100 mg/kg po and percent change in iron levels was determined in Urine; type: functional; method in brief: as §2
Mus musculus [17] = assay: BDF1 male mice were administered with 100 mg/kg po and percent change in iron levels was determined in Liver; type: functional; method in brief: as §2
Mus musculus [18] = assay: BDF1 male mice were administered with 100 mg/kg ip and percent change in iron levels was determined in Feces; type: functional; conditions: route intraperitoneal; method in brief: as §2
Mus musculus [19] = assay: BDF1 male mice were administered with the compound and number of survivors was determined at a dose 100 mg/kg intraperitoneal out of 10 tested; type: functional; method in brief: as §1
Rattus norvegicus [20] = assay: Percent change in iron levels was determined in feces using iron overload rat model where the route of administration is Peroral; type: functional
Mus musculus [21] = assay: BDF1 male mice were administered with 100 mg/kg ip and percent change in iron levels was determined in Spleen; type: functional; conditions: route intraperitoneal; method in brief: as §2

## O=C(O)C(NCCNC(C(=O)O)c1ccccc1O)c1ccccc1O (stereo not given)
Rattus norvegicus [1]
  Iron change: 111%
[2]
  LD50: 175 mg/kg
Rattus norvegicus [3]
  Iron change: 19% and 31%
Rattus norvegicus [4]
  Iron change: 484%

## COC(=O)CN(Cc1ccccc1O)CC1CN(Cc2ccccc2O)CC(=O)O1 (stereo not given)
Mus musculus [5]
  No. of survivors: 10

## CCCCCOC(=O)CN(CCN(CC(=O)OCCCCC)Cc1ccccc1O)Cc1ccccc1O
Rattus norvegicus [1]
  Iron change: 114%
Mus musculus [6]
  Iron change: -3%
Mus musculus [7]
  Iron change: 132%
Mus musculus [8]
  Iron change: -60%
Mus musculus [9]
  Iron change: 12%
Mus musculus [10]
  Iron change: -33%
Mus musculus [11]
  Iron change: -69%
Rattus norvegicus [3]
  Iron change: 390%
Mus musculus [12]
  Iron change: 117%
Mus musculus [13]
  No. of survivors: 8
Mus musculus [14]
  Iron change: -11%
Mus musculus [15]
  No. of survivors: 10
Mus musculus [16]
  Iron change: 43%
Rattus norvegicus [4]
  Iron change: 215%
Mus musculus [17]
  Iron change: -12%
Mus musculus [18]
  Iron change: 24%
Mus musculus [19]
  No. of survivors: 10
Rattus norvegicus [20]
  Iron change: 268%
Mus musculus [21]
  Iron change: -2%

## CCOC(=O)C(NCCNC(C(=O)OCC)c1ccccc1O)c1ccccc1O (stereo not given)
[2]
  LD50: ≥ 800 mg/kg

## COC(=O)C(NCCNC(C(=O)OC)c1ccccc1O)c1ccccc1O (stereo not given)
Rattus norvegicus [1]
  Iron change: 104%
[2]
  LD50: ≥ 800 mg/kg
Rattus norvegicus [3]
  Iron change: 115%
Rattus norvegicus [4]
  Iron change: 188%
Rattus norvegicus [20]
  Iron change: 89%
